Experimental data published in ChEMBL document CHEMBL4017514, “Discovery of Novel Macrocyclic Hedgehog Pathway Inhibitors Acting by Suppressing the Gli-Mediated Transcription” (J Med Chem, 2017).
The source made the active and inactive calls.

Key:
[1] = organism: Mus musculus; assay: Inhibition of hedgehog signaling pathway in mouse Light2 cells harboring Smo D473H mutant after 36 hrs by Gli luciferase activity; format: cell-based
In short: (§1)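 Light II cells (NIH-3T3 stably carrying Gli-responsive firefly luciferase and Renilla vector) transfected with wild-type, D473H or W535L Smo plasmid. Exposed to compound for 36 h, then dual luciferase assay with firefly/Renilla normalization. IC50 derived and given as mean ± SD.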

[2] = organism: Mus musculus; assay: Inhibition of hedgehog signaling pathway in mouse NIH/3T3 cells assessed as reduction in edogenous expression of Gli1 protein by immunoblot analysis; format: cell-based
In short: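 NIH-3T3 cells cultured in 10% FBS were exposed to compound at various concentrations for 24 h. Endogenous Gli1 and Gli2 detected by Western blot.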

[3] = organism: Mus musculus; assay: Inhibition of hedgehog signaling pathway in mouse Light2 cells harboring Smo W535L mutant after 36 hrs by Gli luciferase activity; format: cell-based; in short: as §1
[4] = organism: Mus musculus; assay: Inhibition of hedgehog signaling pathway in mouse Shh Light2 cells harboring Gli1 plasmid assessed as reduction in Gli1-mediated transcriptional activity by luciferase reporter gene assay; format: cell-based
[5] = system: Mus musculus; assay: Downregulation of ptch1 mRNA expression level in athymic nude mouse implanted with mouse Ptch+/- p53-/- medulloblastoma cells at 25 to 50 mg/kg, ip bid for 15 consecutive days measured after 4 hrs of last dosage by RT-qPCR analysis; format: functional, organism-based
In short: (§2)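 Same allograft model (n = 5), dosed ip twice daily for 15 days in 0.5% methylcellulose/0.2% Tween-80 suspension. Tumors harvested 4 h after the last dose. Gli1 and ptch1 mRNA quantified by RT-qPCR. Data given as mean ± SD.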

[6] = organism: Mus musculus; assay: Inhibition of hedgehog signaling pathway in mouse NIH/3T3 cells assessed as downregulation of Shh-induced ptch1 mRNA expression levels at 300 nM after 36 hrs by RT-qPCR analysis; format: cell-based
In short: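 NIH-3T3 or C3H10T1/2 cells treated as indicated for 36 h, then collected for RT-qPCR of Gli1 and ptch1 mRNA. Data given as mean ± SD.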

[7] = organism: Mus musculus; assay: Inhibition of hedgehog signaling pathway in mouse Ptch+/- p53-/- medulloblastoma cells assessed as reduction in ptch1 mRNA expression at 3 uM by RT-qPCR analysis
In short: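 ptch+/−;p53−/− medulloblastoma cells kept in Neurobasal A/B-27 medium with EGF and bFGF, then treated. Gli1 and ptch1 mRNA measured by RT-qPCR. Data given as mean ± SD.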

[8] = organism: Mus musculus; assay: Inhibition of hedgehog signaling pathway in mouse NIH/3T3 cells harboring sufu shRNA assessed as downregulation of Gli1 mRNA expression at 300 nM by RT-qPCR analysis; format: cell-based
[9] = system: Mus musculus; assay: Downregulation of Gli1 mRNA expression level in athymic nude mouse implanted with mouse Ptch+/- p53-/- medulloblastoma cells at 25 to 50 mg/kg, ip bid for 15 consecutive days measured after 4 hrs of last dosage by RT-qPCR analysis; format: functional, organism-based; in short: as §2
[10] = organism: Mus musculus; assay: Inhibition of hedgehog signaling pathway in mouse Light2 cells in Shh conditioned medium by Gli-luciferase reporter gene assay; format: cell-based
In short: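 Light II cells (NIH-3T3 stably transfected with Gli-responsive firefly luciferase and Renilla expression vector) stimulated with ShhN conditioned medium. This medium was collected from ShhN-transfected HEK293 cells kept in 0.1% FBS. Firefly luciferase normalized to Renilla. IC50 given as mean ± SD (nM) from three separate experiments.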

[11] = organism: Homo sapiens; assay: Inhibition of PGE2-stimulated TCF/LEF activity in human LS174T cells at 1 uM measured after 6 hrs by dual luciferase reporter gene assay; format: cell-based
In short: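 LS174T cells carrying TCF/LEF reporter, stimulated with PGE2 and treated for 6 h. Dual luciferase read-out, firefly normalized to Renilla. Data given as mean ± SD.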

COc1ccc(CN2C[C@@H]3CN(S(=O)(=O)c4ccc(Cl)cc4)CC[C@@H]3Oc3c(NC(=O)C4CC4)cccc3C2=O)cc1 (racemic)
active: inhibition [1] Dose-dependent effect | inhibition [2] Dose-dependent effect | inhibition [3] Dose-dependent effect | inhibition [4] Dose-dependent effect | Activity [5] | inhibition [6] | inhibition [7] | inhibition [8] | Activity [9] | inhibition [10] Dose-dependent effect | inhibition [11]
